# Only some compounds are listed: those with a hit (about 3.9% of all), similar ones and a draw of the others.
# AHR act: AHR activators, primary screen, cell-based, luminescence, luciferase reporter, human. Aryl hydrocarbon receptor (Homo sapiens), P35869. AHR-responsive luciferase reporter cells. activation, % at 5 µM. 320,000 tested, 2.5% active; in the data active = activation above about 47%;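 note: 0% = vehicle wells and 100% = reference agonist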
# SR-BI DiI inh: inhibitors of SR-BI mediated HDL lipid uptake, primary screen, ldlA[mSR-BI] cells, fluorescence, single point. Scavenger receptor class B member 1 (Mus musculus), Q61009. ldlA[mSR-BI] CHO cells, DiI-HDL uptake fluorescence, 3 h. inhibition, % at 12.5 µM. 320,000 tested, 0.96% active. AID 488896, 2010;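 active = mean replicate inhibition of at least 70% and a set share of replicates each scoring 70 or more; inconclusive = meets just one of the two criteria; inactive = fails both criteria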;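 note: 0% = median of neutral control wells and 100% = median of positive control wells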
# SR-BI uptake up: activators of SR-BI mediated DiI-HDL uptake, primary screen, ldlA[mSR-BI] CHO cells, DiI fluorescence | 3 h; 100 = double the neutral-control signal | activation, % at 12.5 µM | 320,000 tested, 0.096% active | AID 504775, 2011;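 active = mean replicate activation of at least 60% and every replicate at or above 60%; inconclusive = mean or all-replicate condition met, but not both; inactive = mean below 60% and not all replicates reaching 60%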;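 note: 0% = median plate neutral-control signal and 100% = twice that signal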
#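 Test system: SR-BI-overexpressing, LDLR-lacking CHO cells. Measured by: DiI fluorescence, bottom read. Medium: Ham's F12 with 0.5% BSA, HEPES 25 mM, pH 7.4. Timing: 3 h uptake period with compound, 37 °C.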
# GAA850 FXN act: FXN promoter activators, primary screen, cell-based, luciferase luminescence, HEK293 lucGAA850. 360,000 tested, 0.56% active. HEK293 lucGAA850 FXN promoter luciferase reporter, 24 h; percent of 10 µM SAHA response. AID 540364, 2011. activation, % at 6 µM;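 active = activation above the average of all compounds screened plus 3 SD, cutoff fixed separately per campaign, cut at about 7.5% in these data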;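 note: 0% = DMSO wells and 100% = 10 µM SAHA wells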
# ABCB6 inh 2: ABCB6 transporter inhibitors, primary screen, K562-ABCB6 cells, flow cytometry, MLPCN library. ATP-binding cassette sub-family B member 6 (Homo sapiens), Q9NP58. K562-ABCB6 porphyrin accumulation, 1 h; active compounds read low. fluorescence ratio to DMSO, % at 10 µM. 360,000 tested, 0.19% active. AID 602162, 2011;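 active = fluorescence ratio to DMSO below 75%, the collection mean minus 3 SD; inconclusive = too few cells collected in the well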;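 note: signal is porphyrin accumulated inside mitochondria; 100% equals median channel fluorescence of DMSO control wells; lower ratio means ABCB6 inhibition with less porphyrin fluorescence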
# HIF activator: HIF pathway transcriptional activators, primary screen, cell-based, U2OS HRE-luciferase, luminescence | U2OS HRE-luciferase reporter; normalized: DMSO 0%, desferrioxamine 100% | activation, % at 7.5 µM (by protocol) | 300,000 tested, 0.32% active | AID 1910, 2009;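 active = mean activation of at least 10% of the iron chelator positive control signal, with at least half of replicates also reaching 10%; inconclusive = mean and replicate majority disagree about reaching 10%; inactive = mean and most replicates under 10%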
# ABCB6 blocker 1: ABCB6 transporter inhibitors, confirmation, K562-ABCB6 cells, flow cytometry, cherry pick 1; 700 tested, under 10 active; AID 602430, 2012; K562-ABCB6 porphyrin accumulation, 1 h; active compounds read low; shares compounds with ABCB6 inh 2; ratio response (% of DMSO), % at 10 µM;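 active = repeat-averaged ratio response below 75% of DMSO, the collection mean minus 3 SD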;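 note: median porphyrin fluorescence at 575 nm with 488 nm excitation from mitochondria; lower ratio means less porphyrin signal so ABCB6 inhibition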
# K562 vector FC: empty-vector K562 compound effect – cell-based, flow cytometry, cherry pick set 2, counter-screen for ABCB6 inhibitor project, dose response; 25 tested, under 10 active; shares compounds with ABCB6 inh 2; AID 624484, 2012; percent response (fluorescence), % at 100 µM; K562 empty-vector cells, flow cytometry fluorescence, 1 h;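 active = compounds whose half-maximal effective concentration is below 100 µM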
# Active calls of the source: *; u = inconclusive; x = not tested or not shown.
SMILES,AHR act,SR-BI DiI inh,SR-BI uptake up,GAA850 FXN act,ABCB6 inh 2,HIF activator,ABCB6 blocker 1,others
CCN(CC)c1ccc(C(=O)OCC(=O)N(C)Cc2ccccc2)cc1,2,8,-8,0,65*,1,100,
Fc1ccccc1OCCCN1CCOCC1,3,-60,u,2,74*,0,99,
CC1(C)CC(=O)C(C2c3ccccc3Oc3ccccc32)C(=O)C1,-4,2,-2,3,100,0,x,
CCOc1cc(N2CCOCC2)c(OCC)cc1NC(=O)c1cc(S(=O)(=O)N2CCOCC2)ccc1Cl,x,34,-34,1,101,x,x,
CN1CCN(NC(=O)c2cc(-c3ccc(Cl)s3)nc3ccccc23)CC1,0,x,x,2,72*,1,101,
CCCn1c(SCC(=O)Nc2ccc(C(=O)Nc3ccccc3OC)cc2)n[nH]c1=O,2,61,-61,-1,68*,0,98,
O=C(Nc1ccc(Br)cc1)c1cccnc1N1CCCCC1,50*,29,-29,1,73*,0,100,
Cc1nc2c(C(=O)NCCC(C)C)c[nH]n2c(=O)c1Cc1ccccc1F,-1,-8,8,-4,102,0,100,
CCCCn1c(N)c(N(CCOC)C(=O)c2ccc(-c3ccc(C(C)=O)cc3)o2)c(=O)[nH]c1=O,10,17,-17,1,99,-2,x,
Cc1cc2ccccc2n2c(SCC(=O)Nc3ccc(S(=O)(=O)N4CCC(C)CC4)cc3)nnc12,3,5,-5,2,68*,0,99,
CCOc1ccc(-c2cncc3nccn23)cc1,x,x,x,1,65*,x,98,
CCOc1ccc2nc(NC(=O)Cc3cccs3)sc2c1,34,21,-21,3,89,1,x,
O=C(OCC(=O)N1CCN(c2ccccc2)CC1)c1ccc2ccccc2n1,10,-3,3,1,74*,0,99,
O=C(c1ccco1)N1CCC(c2nc3c(nnn3Cc3ccccc3Cl)c(=O)[nH]2)CC1,0,-17,17,-1,97,0,96,
COc1ccc(/C=N/NC(=O)C(N)=O)c(OC)c1OC,1,-17,17,2,99,0,x,
O=C(CSc1nc2c(c(=O)[nH]1)CN(Cc1ccc(F)cc1)CC2)Nc1ccc(F)cc1,3,25,-25,0,106,0,x,
CCOC(=O)CN1C(=O)S/C(=C/c2ccc3c(c2)n(C)c(=O)n3C)C1=O,0,-13,13,3,94,3,x,
COCCOC(=O)C(C#N)c1nc2ccccc2nc1N1CCN(Cc2ccccc2)CC1 (centres undefined),1,38,-38,1,129,0,x,
O=[N+]([O-])c1cccc(COc2ncnc3cc([N+](=O)[O-])ccc23)c1,4,4,-4,-1,10*,0,96,
COC(=O)C1CCN(C(=O)Cc2ccccc2OC)CC1,-1,-3,3,0,72*,0,99,
COc1ccc(NC(=S)Nc2ccc(C)c(Cl)c2)cc1OC,5,33,-33,-1,99,5,x,
O=C(NNS(=O)(=O)c1ccccc1)c1cc2cc3ccccc3nc2s1,36,1,-1,1,97,2,x,
Cc1ccc(NC(N)=S)cc1C,2,-7,7,2,98,0,x,
CCOC(=O)CNC(=O)C1(/C=C/c2ccccc2)CC(=O)N1c1ccc(C)cc1 (centres undefined),0,-14,14,1,97,-1,x,
Cc1nc2c(F)c(F)c(C(F)(F)F)c(F)c2[nH]1,-2,-28,28,0,69*,0,101,
SMILES,AHR act,SR-BI DiI inh,SR-BI uptake up,GAA850 FXN act,ABCB6 inh 2,HIF activator,ABCB6 blocker 1,others
O=C(NCc1cccc(Cl)c1)c1ccc2ccccc2n1,-1,4,-4,2,70*,-1,99,
CC1(C(=O)Nc2ccc3c(c2)OCO3)CCN1C(=O)Cc1ccc(-c2ccccc2)cc1 (centres undefined),x,x,x,-2,95,x,x,
CC1(C(=O)NS(=O)(=O)c2ccc3c(c2)CCO3)CCN1C(=O)C1(c2ccc(Cl)cc2)CCC1 (centres undefined),x,x,x,3,87,x,96,
NS(=O)(=O)OCc1ccc(C(F)(F)F)cc1,-2,-28,28,1,99,-1,x,
CCCCn1cnc2c(SCc3ccc(Cl)cc3)nc(N)nc21,x,20,-20,5,93,x,x,
O=C(NCc1ccccn1)C(=O)Nc1ccccc1,2,-17,17,3,97,2,x,
CC1CCN(S(=O)(=O)c2ccc(NC(=O)CN3CCN(c4ccccc4)CC3)cc2)CC1,0,33,-33,-3,73*,-1,102,
Cc1ccc(N2CC(C(=O)NCc3ccc4c(c3)OCO4)CC2=O)cc1C (centres undefined),1,-24,24,0,96,0,x,
O=C(Oc1ccc(/C=N/n2cnnc2)cc1)c1cccc([N+](=O)[O-])c1,0,-9,9,0,73*,0,99,

# Compound activity: PubChem BioAssay, several laboratories
